In ChEMBL document CHEMBL3525900, “Pharmacokinetics, distribution, and metabolism of [14C]sunitinib in rats, monkeys, and humans” (Drug Metab Dispos, 2012):

Columns and labels:
[1] = Drug concentration in female albino rat uterus assessed as radioactivity per gram of tissue at 20 mg/kg administered as single dose via gastric gavage measured after 24 hrs by autoradiographic analysis; assay type: ADME, organism-based; parameters: dose 20 mg/kg, dosed compound name [14C]Sunitinib; conditions: in vivo, po
[2] = Drug concentration in female albino rat preputial gland assessed as radioactivity per gram of tissue at 20 mg/kg administered as single dose via gastric gavage measured after 24 hrs by autoradiographic analysis; assay type: ADME, organism-based; parameters: dose 20 mg/kg, dosed compound name [14C]Sunitinib; conditions: in vivo, po
Method in brief: (§1)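 Sprague Dawley albino rats, ca 7-8 weeks old, dosed once by gastric gavage with [14C]sunitinib L-malate (15 mg freebase/kg, 100 µCi/kg). One male and one female killed by CO2 at 3, 6, 24, 72 and 168 h. Carcasses frozen in solid CO2/hexane, embedded and cut into 30 µm sagittal sections, then freeze-dried. Radioactivity quantified by whole-body autoradiography against standards by regression, background subtracted.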

[3] = system: Spleen; experiment: Drug concentration in male albino rat spleen assessed as radioactivity per gram of tissue at 20 mg/kg administered as single dose via gastric gavage measured after 3 hrs by autoradiographic analysis; assay type: ADME, organism-based; parameters: dose 20 mg/kg, dosed compound name [14C]Sunitinib; conditions: in vivo, po
[4] = Drug concentration in female albino rat bone marrow assessed as radioactivity per gram of tissue at 20 mg/kg administered as single dose via gastric gavage measured after 3 hrs by autoradiographic analysis; assay type: ADME, organism-based; parameters: dose 20 mg/kg, dosed compound name [14C]Sunitinib; conditions: in vivo, po
Method in brief: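 Sprague Dawley (albino) and Lister Hooded (pigmented) rats, ca 7-8 weeks old, 179-310 g, acclimated 7 days. Single gavage dose of [14C]sunitinib L-malate (15 mg freebase/kg, 100 µCi/kg). One male and one female killed by CO2 per time point: albino at 3, 6, 24, 72, 168 h; pigmented at 24, 72, 168, 336 h. Carcasses frozen in solid CO2/hexane, 30 µm sagittal sections freeze-dried. Tissue radioactivity read by quantitative whole-body autoradiography against regression of standards, mean background subtracted.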

[5] = system: Zone of skin; experiment: Drug concentration in female Lister Hooded pigmented rat abdomen skin assessed as radioactivity per gram of tissue at 20 mg/kg administered as single dose via gastric gavage measured after 24 hrs by autoradiographic analysis; assay type: ADME, organism-based; parameters: dose 20 mg/kg, dosed compound name [14C]Sunitinib; conditions: in vivo, po
Method in brief: (§2)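 Pigmented Lister Hooded rats, 7-8 weeks old, received [14C]sunitinib L-malate by gavage at 20 mg/kg (15 mg freebase/kg, 100 µCi/kg). One rat per sex was killed by CO2 at each of 24, 72, 168 and 336 h. Carcasses were frozen in solid CO2/hexane and cut into 30 µm sagittal sections, then freeze-dried. Tissue radioactivity was quantified by whole-body autoradiography calibrated against standards by regression (LOQ 0.04–0.06 µg eq/g).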

[6] = system: Brain; experiment: Drug concentration in female albino rat brain assessed as radioactivity per gram of tissue at 20 mg/kg administered as single dose via gastric gavage measured after 24 hrs by autoradiographic analysis; assay type: ADME, organism-based; parameters: dose 20 mg/kg, dosed compound name [14C]Sunitinib; conditions: in vivo, po
Method in brief: (§3)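 Sprague Dawley (albino) rats, ca 7-8 weeks old, received a single gastric-gavage dose of [14C]sunitinib L-malate at 20 mg/kg (15 mg freebase/kg, 100 µCi/kg). One animal per sex killed by CO2 at 3, 6, 24, 72 and 168 h, then frozen in CO2/hexane. 30 µm sagittal sections were cut and freeze-dried. Radioactivity per gram quantified by whole-body autoradiography using regression against standards. LOQ 0.04–0.06 µg freebase equiv/g.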

[7] = Drug concentration in male albino rat brown fat assessed as radioactivity per gram of tissue at 20 mg/kg administered as single dose via gastric gavage measured after 3 hrs by autoradiographic analysis; assay type: ADME, organism-based, Brown adipose tissue; parameters: dose 20 mg/kg, dosed compound name [14C]Sunitinib; conditions: in vivo, po
[8] = Drug recovery in feces of female Sprague-Dawley rat at 5 mg/kg, iv administered as single dose during 0 to 72 hrs by liquid scintillation counting; assay type: ADME, organism-based; parameters: dose 5 mg/kg, dosed compound name [14C]Sunitinib, route intravenous; conditions: in vivo
[9] = system: Brain; experiment: Drug concentration in male albino rat brain assessed as radioactivity per gram of tissue at 20 mg/kg administered as single dose via gastric gavage measured after 6 hrs by autoradiographic analysis; assay type: ADME, organism-based; parameters: dose 20 mg/kg, dosed compound name [14C]Sunitinib; conditions: in vivo, po
[10] = Drug concentration in male Lister Hooded pigmented rat testis assessed as radioactivity per gram of tissue at 20 mg/kg administered as single dose via gastric gavage measured after 72 hrs by autoradiographic analysis; assay type: ADME, organism-based; parameters: dose 20 mg/kg, dosed compound name [14C]Sunitinib; conditions: in vivo, po
[11] = Drug concentration in female albino rat bladder assessed as radioactivity per gram of tissue at 20 mg/kg administered as single dose via gastric gavage measured after 24 hrs by autoradiographic analysis; assay type: ADME, organism-based, Urinary bladder; parameters: dose 20 mg/kg, dosed compound name [14C]Sunitinib; conditions: in vivo, po; method in brief: as §3
[12] = system: Spleen; experiment: Drug concentration in male albino rat spleen assessed as radioactivity per gram of tissue at 20 mg/kg administered as single dose via gastric gavage measured after 24 hrs by autoradiographic analysis; assay type: ADME, organism-based; parameters: dose 20 mg/kg, dosed compound name [14C]Sunitinib; conditions: in vivo, po
[13] = system: Thymus; experiment: Drug concentration in male albino rat thymus assessed as radioactivity per gram of tissue at 20 mg/kg administered as single dose via gastric gavage measured after 24 hrs by autoradiographic analysis; assay type: ADME, organism-based; parameters: dose 20 mg/kg, dosed compound name [14C]Sunitinib; conditions: in vivo, po
[14] = Drug concentration in male albino rat bladder assessed as radioactivity per gram of tissue at 20 mg/kg administered as single dose via gastric gavage measured after 24 hrs by autoradiographic analysis; assay type: ADME, organism-based, Urinary bladder; parameters: dose 20 mg/kg, dosed compound name [14C]Sunitinib; conditions: in vivo, po
[15] = system: Lung; experiment: Drug concentration in male Lister Hooded pigmented rat lung assessed as radioactivity per gram of tissue at 20 mg/kg administered as single dose via gastric gavage measured after 24 hrs by autoradiographic analysis; assay type: ADME, organism-based; parameters: dose 20 mg/kg, dosed compound name [14C]Sunitinib; conditions: in vivo, po
[16] = Drug concentration in male Lister Hooded pigmented rat lachrymal gland assessed as radioactivity per gram of tissue at 20 mg/kg administered as single dose via gastric gavage measured after 24 hrs by autoradiographic analysis; assay type: ADME, organism-based; parameters: dose 20 mg/kg, dosed compound name [14C]Sunitinib; conditions: in vivo, po
[17] = system: Adrenal; experiment: Drug concentration in female Lister Hooded pigmented rat adrenal assessed as radioactivity per gram of tissue at 20 mg/kg administered as single dose via gastric gavage measured after 24 hrs by autoradiographic analysis; assay type: ADME, organism-based; parameters: dose 20 mg/kg, dosed compound name [14C]Sunitinib; conditions: in vivo, po; method in brief: as §2
[18] = Drug concentration in male Lister Hooded pigmented rat uveal tract assessed as radioactivity per gram of tissue at 20 mg/kg administered as single dose via gastric gavage measured after 72 hrs by autoradiographic analysis; assay type: ADME, organism-based; parameters: dose 20 mg/kg, dosed compound name [14C]Sunitinib; conditions: in vivo, po
[19] = system: Rattus norvegicus; experiment: Drug recovery in cage residue of female Sprague-Dawley rat at 15 mg/kg, po administered as single dose during 0 to 72 hrs by liquid scintillation counting; assay type: ADME, organism-based; parameters: dose 15 mg/kg, dosed compound name [14C]Sunitinib, route oral; conditions: in vivo
[20] = system: Lung; experiment: Drug concentration in male albino rat lung assessed as radioactivity per gram of tissue at 20 mg/kg administered as single dose via gastric gavage measured after 6 hrs by autoradiographic analysis; assay type: ADME, organism-based; parameters: dose 20 mg/kg, dosed compound name [14C]Sunitinib; conditions: in vivo, po
[21] = system: Blood; experiment: Drug concentration in female albino rat blood assessed as radioactivity per gram of tissue at 20 mg/kg administered as single dose via gastric gavage measured after 24 hrs by autoradiographic analysis; assay type: ADME, organism-based; parameters: dose 20 mg/kg, dosed compound name [14C]Sunitinib; conditions: in vivo, po; method in brief: as §3
[22] = Drug concentration in female albino rat lymph node assessed as radioactivity per gram of tissue at 20 mg/kg administered as single dose via gastric gavage measured after 3 hrs by autoradiographic analysis; assay type: ADME, organism-based; parameters: dose 20 mg/kg, dosed compound name [14C]Sunitinib; conditions: in vivo, po; method in brief: as §1
[23] = system: Kidney; experiment: Drug concentration in female albino rat kidney assessed as radioactivity per gram of tissue at 20 mg/kg administered as single dose via gastric gavage measured after 168 hrs by autoradiographic analysis; assay type: ADME, organism-based; parameters: dose 20 mg/kg, dosed compound name [14C]Sunitinib; conditions: in vivo, po; method in brief: as §1
[24] = system: Kidney; experiment: Drug concentration in male albino rat kidney assessed as radioactivity per gram of tissue at 20 mg/kg administered as single dose via gastric gavage measured after 3 hrs by autoradiographic analysis; assay type: ADME, organism-based; parameters: dose 20 mg/kg, dosed compound name [14C]Sunitinib; conditions: in vivo, po
[25] = Drug concentration in female Lister Hooded pigmented rat eye assessed as radioactivity per gram of tissue at 20 mg/kg administered as single dose via gastric gavage measured after 336 hrs by autoradiographic analysis; assay type: ADME, organism-based; parameters: dose 20 mg/kg, dosed compound name [14C]Sunitinib; conditions: in vivo, po
Method in brief: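 Lister Hooded (pigmented) rats, ca 7-8 weeks old, acclimated 7 days, given [14C]sunitinib L-malate by gastric gavage at 20 mg/kg (15 mg freebase/kg, 100 µCi/kg). One male and one female killed by CO2 at 24, 72, 168 and 336 h. Carcasses frozen in solid CO2/hexane and embedded in frozen cellulose. 30 µm sagittal cryosections were freeze-dried. Tissue radioactivity measured by quantitative whole-body autoradiography against calibration standards, with background subtracted.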

Radiolabel recovery [1]: 0.96 ugequiv
Radiolabel recovery [2]: 5.79 ugequiv
Radiolabel recovery [3]: 20.52 ugequiv
Radiolabel recovery [4]: 10.64 ugequiv
Radiolabel recovery [5]: 3.23 ugequiv
Radiolabel recovery [6]: 0.07 ugequiv
Radiolabel recovery [7]: 8.47 ugequiv
Radiolabel recovery [8]: 77.2%
Radiolabel recovery [9]: 0.34 ugequiv
Radiolabel recovery [10]: 0.87 ugequiv
Radiolabel recovery [11]: 0.54 ugequiv
Radiolabel recovery [12]: 1.23 ugequiv
Radiolabel recovery [13]: 0.58 ugequiv
Radiolabel recovery [14]: 0.35 ugequiv
Radiolabel recovery [15]: 1.55 ugequiv
Radiolabel recovery [16]: 0.94 ugequiv
Radiolabel recovery [17]: 3.59 ugequiv
Radiolabel recovery [18]: 147.37 ugequiv
Radiolabel recovery [19]: 2.2%
Radiolabel recovery [20]: 17.87 ugequiv
Radiolabel recovery [21]: 0.19 ugequiv
Radiolabel recovery [22]: 12.39 ugequiv
Radiolabel recovery [23]: 0.09 ugequiv
Radiolabel recovery [24]: 13.24 ugequiv
Radiolabel recovery [25]: 56.9 ugequiv
SMILES: CCN(CC)CCNC(=O)c1c(C)[nH]c(/[14CH]=C2\C(=O)Nc3ccc(F)cc32)c1C.O=C(O)C[C@H](O)C(=O)O
